Experimental data: publication PMC8164216 (Pharmaceutical research, 2019)
Where “and” joins values, the source holds several entries; their conditions need not be identical. Equal values may be shown once. Marks after values point to notes of the source that are not given here.

Tests used:
MCT1 [1] = conditions: cited from earlier work
[2] = breast tumor xenograft study; cited from earlier work
[3] = Compartmental PK modeling, full TMDD model; type: in vivo, Female BALB/c mice
[4] = Pharmacokinetic study in mice, non-compartmental analysis; type: in vivo, Female BALB/c mice
Summary of the method: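 Mice were dosed IV by tail vein (10, 50, 100 mg/kg) or by oral gavage (100 mg/kg), in 20% w/v cyclodextrin-saline. Plasma from terminal cardiac puncture (n = 3–4/time point; 15 min–24 h IV, 10 min–24 h oral) was quantified by LC/MS/MS (LLOQ 0.15 ng/mL). Naïve-pooled non-compartmental analysis assumed 19 g body weight. AUC was by trapezoidal method, extrapolated to infinity. Fold change is relative to the 10 mg/kg IV dose.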

[5] = Compartmental PK modeling with enterohepatic cycling and M-M elimination; type: in vivo, Female BALB/c mice; conditions: for Vp: simultaneous fit of IV and oral data; for Vmax / Km: M-M elimination; for CLb: clearance to bile compartment; for Km: female, BALB/c, mouse, plasma, other: intravenous and oral, fitted simultaneously
Summary of the method: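 Female BALB/c mice (18–20 g) got the test compound in 20% w/v cyclodextrin in normal saline, by tail-vein IV (10, 50, 100 mg/kg) or oral gavage (100 mg/kg). Terminal cardiac blood (isoflurane, lithium heparin; n = 3–4/time point) was taken to 24 h, and plasma was assayed by LC/MS/MS. Naïve-pooled IV and oral data were fitted together by maximum likelihood to enterohepatic-cycling models with lag time and Michaelis-Menten elimination.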

MCT1 [6] = conditions: murine 4T1 cells; cited from earlier work
MCT1 [7] = target: T1, MCT1 (Mus musculus, UniProt P53986); assay: Full TMDD model; type: in vivo, Female BALB/c mice
T1 sequence (P53986 1-493): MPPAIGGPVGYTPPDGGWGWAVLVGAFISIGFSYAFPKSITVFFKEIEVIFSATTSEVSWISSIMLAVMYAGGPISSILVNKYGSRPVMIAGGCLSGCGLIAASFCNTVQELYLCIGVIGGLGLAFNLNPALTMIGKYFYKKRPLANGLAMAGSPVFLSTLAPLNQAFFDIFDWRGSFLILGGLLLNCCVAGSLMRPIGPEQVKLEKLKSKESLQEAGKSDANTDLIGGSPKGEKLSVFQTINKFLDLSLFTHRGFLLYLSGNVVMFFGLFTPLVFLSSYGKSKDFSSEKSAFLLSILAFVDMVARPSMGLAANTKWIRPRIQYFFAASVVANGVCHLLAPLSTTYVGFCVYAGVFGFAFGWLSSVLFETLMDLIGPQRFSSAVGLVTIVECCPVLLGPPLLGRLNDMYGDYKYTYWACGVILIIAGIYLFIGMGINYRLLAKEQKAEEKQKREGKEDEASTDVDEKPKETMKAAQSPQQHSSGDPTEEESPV
T1 sequence (P18572 140-389 partner limits assumed): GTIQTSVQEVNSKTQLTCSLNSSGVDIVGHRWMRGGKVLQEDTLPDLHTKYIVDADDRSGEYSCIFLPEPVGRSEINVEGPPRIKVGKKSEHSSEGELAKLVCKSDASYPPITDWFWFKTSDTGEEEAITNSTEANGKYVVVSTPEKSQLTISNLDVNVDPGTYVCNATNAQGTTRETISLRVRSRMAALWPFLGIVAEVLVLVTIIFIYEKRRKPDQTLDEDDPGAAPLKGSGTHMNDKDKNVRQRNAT

MCT2 = conditions: to a lesser extent than MCT1; cited from earlier work
[8] = female, BALB/c, mouse, plasma, iv, 10 mg/kg
[9] = female, BALB/c, mouse, plasma, iv, 50 mg/kg
[10] = female, BALB/c, mouse, plasma, iv, 100 mg/kg
[11] = female, BALB/c, mouse, plasma, po, 100 mg/kg

What does the source list for Cc1[nH]nc(C(F)(F)F)c1Cc1sc2c(c1C(=O)N1C[C@](C)(O)CO1)c(=O)n(C)c(=O)n2C(C)C [AZD3965, 5-[(4S)-4-hydroxy-4-methyl-1,2-oxazolidine-2-carbonyl]-1-isopropyl-3-methyl-6-{[3-methyl-5-(trifluoromethyl)-2H-pyrazol-4-yl]methyl}thieno[2,3-d]pyrimidine-2,4-dione]?
Ki (MCT1 [1]): 1.6 nM; concentration in 4T1 tumor versus plasma [2]: 25.5 fold; ka ([3]; Model C): 34.4 ± 4.80 (14.0) h^−1; kpt ([3]; Model C): 0.302 ± 0.074 (24.7) h^−1; ktp ([3]; Model C): 0.452 ± 0.041 (9.12) h^−1; Vp ([3]; Model C (full TMDD model), fixed): 2.04 ml and 2.04 (Fixed) ml; Vc/F ([4]; IV 10 mg/kg, mice (19 g)): 53.4 mL; AUC0−∞, fold change from the lowest IV dose ([4]; IV 50 mg/kg vs 10 mg/kg): 8.36 fold; CL, fold change from the lowest IV dose ([4]; IV 50 mg/kg vs 10 mg/kg): 0.50 fold; Cmax, fold change from the lowest IV dose ([4]; IV 50 mg/kg vs 10 mg/kg): 7.49 fold; Vss, fold change from the lowest IV dose ([4]; IV 50 mg/kg vs 10 mg/kg): 0.58 fold; t1/2, fold change from the lowest IV dose ([4]; IV 50 mg/kg vs 10 mg/kg): 0.89 fold; λz, fold change from the lowest IV dose ([4]; IV 50 mg/kg vs 10 mg/kg): 1.12 fold; Vc/F ([4]; IV 50 mg/kg, mice (19 g)): 31.0 mL; AUC0−∞, fold change from the lowest IV dose ([4]; IV 100 mg/kg vs 10 mg/kg): 17.5 fold; CL, fold change from the lowest IV dose ([4]; IV 100 mg/kg vs 10 mg/kg): 0.47 fold; Cmax, fold change from the lowest IV dose ([4]; IV 100 mg/kg vs 10 mg/kg): 13.6 fold; Vss, fold change from the lowest IV dose ([4]; IV 100 mg/kg vs 10 mg/kg): 0.65 fold; t1/2, fold change from the lowest IV dose ([4]; IV 100 mg/kg vs 10 mg/kg): 0.87 fold; λz, fold change from the lowest IV dose ([4]; IV 100 mg/kg vs 10 mg/kg): 1.16 fold; Vc/F ([4]; IV 100 mg/kg, mice (19 g)): 34.6 mL; AUC(0-inf) [4, 8]: 4940 ng·h/mL; Cmax [4, 8]: 4020 ng/mL; Vd [4, 8]: 0.0442 L; clearance [4, 8]: 0.773 mL/min; concentration at 24 h [4, 8]: 0.285 ng/mL; half-life [4, 8]: 2.91 h; k el [4, 8]: 6.61e-05 s⁻¹; AUC(0-inf) [4, 9]: 41300 ng·h/mL; Cmax [4, 9]: 30100 ng/mL; Vd [4, 9]: 0.0256 L; clearance [4, 9]: 0.383 mL/min; half-life [4, 9]: 2.6 h; k el [4, 9]: 7.39e-05 s⁻¹; AUC(0-inf) [4, 10]: 86400 ng·h/mL; Cmax [4, 10]: 54500 ng/mL; Vd [4, 10]: 0.0286 L; clearance [4, 10]: 0.367 mL/min; half-life [4, 10]: 2.51 h; k el [4, 10]: 7.64e-05 s⁻¹; bioavailability ([4]; female, BALB/c, mouse, plasma, oral, 100 mg/kg): 82.7%; AUC(0-inf) [4, 11]: 71400 ng·h/mL; Cmax [4, 11]: 30300 ng/mL; Tmax [4, 11]: 0.333 h; half-life [4, 11]: 4.46 h; k el [4, 11]: 4.33e-05 s⁻¹; CL/F ([4]; oral 100 mg/kg, mice (19 g)): 26.6 mL/h; Vc/F ([4]; oral 100 mg/kg, mice (19 g)): 171 mL; CLd ([5]; Model A): 0.332 ± 0.064 (19.3) ml/h; F ([5]; Model A): 1.00 ± 0.003 (0.32); ka ([5]; Model A): 3.39 ± 1.11 (32.7) h^−1; Vp ([5]; Model A (EHC model)): 48.6 ± 5.86 (12.1) ml; Vmax ([5]; Model A): 26.4 ± 8.30 (31.7) μg/h; CLb ([5]; Model A): 0.529 ± 0.074 (13.9) ml/h; ko ([5]; Model A, first-order rate constant of release from bile): 0.0015 ± 0.0004 ^a (29.0) h^−1; Tlag ([5]; Model A, fixed in final estimation): 5.92 (Fixed) h; CLd ([5]; Model B): 0.023 ± 0.003 (11.1) ml/h; F ([5]; Model B): 0.998 ± 0.003 (0.31); ka ([5]; Model B): 5.13 ± 1.98 (38.6) h^−1; Vp ([5]; Model B (simplified EHC model)): 55.8 ± 5.20 (9.35) ml; Tlag.iv ([5]; Model B, IV): 6.00 ± 0.0006 (0.01) h; Vmax ([5]; Model B): 411 ± 42.0 (10.3) μg/h; CLb ([5]; Model B): 0.178 ± 0.019 (10.8) ml/h; Tlag.po ([5]; Model B, oral): 5.90 ± 0.06 (1.05) h; ko ([5]; Model B, zero-order rate constant of release from bile): 0.386 ± 0.146 ^b (37.9) ng/h; Km ([5]; Model A): 9.59 ± 4.63 µg/mL; Km ([5]; Model B): 385 ± 58 µg/mL; duration of inhibition of L-lactate uptake (MCT1 [6]): up to 5 h; pre-incubation period for maximal inhibition of L-lactate uptake (MCT1 [6]): 5 min; Rtotal (total transporter concentration) (MCT1 [7]; Model C): 54.8 ± 4.90 μg/ml and 54.8 ± 4.90 (8.92) μg/ml; kon (MCT1 [7]; Model C, converted based on the molecular weight): 6.21 ± 5.92 (95. 3) μM^−1 h^−1; koff (MCT1 [7]; mouse): 0.00641 s⁻¹; activity against MCT2 (MCT2): some activity
